Paper PMC7003535 (Environmental science & technology, 2020)

Columns and labels:
[1] = target: T1, gmAhr1a (Gadus morhua, UniProt A0A6H1Z2L5); test: XRE luciferase reporter gene assay in COS-7 cells, gmAhr1a with gmArnt1; type: cell-based, Atlantic cod (Gadus morhua); conditions: for Activation of transcription of XRE-controlled luciferase reporter gene: increasing concentrations; for Shape of concentration-response: at higher concentrations
T1 sequence (A0A6H1Z2L5 1-957): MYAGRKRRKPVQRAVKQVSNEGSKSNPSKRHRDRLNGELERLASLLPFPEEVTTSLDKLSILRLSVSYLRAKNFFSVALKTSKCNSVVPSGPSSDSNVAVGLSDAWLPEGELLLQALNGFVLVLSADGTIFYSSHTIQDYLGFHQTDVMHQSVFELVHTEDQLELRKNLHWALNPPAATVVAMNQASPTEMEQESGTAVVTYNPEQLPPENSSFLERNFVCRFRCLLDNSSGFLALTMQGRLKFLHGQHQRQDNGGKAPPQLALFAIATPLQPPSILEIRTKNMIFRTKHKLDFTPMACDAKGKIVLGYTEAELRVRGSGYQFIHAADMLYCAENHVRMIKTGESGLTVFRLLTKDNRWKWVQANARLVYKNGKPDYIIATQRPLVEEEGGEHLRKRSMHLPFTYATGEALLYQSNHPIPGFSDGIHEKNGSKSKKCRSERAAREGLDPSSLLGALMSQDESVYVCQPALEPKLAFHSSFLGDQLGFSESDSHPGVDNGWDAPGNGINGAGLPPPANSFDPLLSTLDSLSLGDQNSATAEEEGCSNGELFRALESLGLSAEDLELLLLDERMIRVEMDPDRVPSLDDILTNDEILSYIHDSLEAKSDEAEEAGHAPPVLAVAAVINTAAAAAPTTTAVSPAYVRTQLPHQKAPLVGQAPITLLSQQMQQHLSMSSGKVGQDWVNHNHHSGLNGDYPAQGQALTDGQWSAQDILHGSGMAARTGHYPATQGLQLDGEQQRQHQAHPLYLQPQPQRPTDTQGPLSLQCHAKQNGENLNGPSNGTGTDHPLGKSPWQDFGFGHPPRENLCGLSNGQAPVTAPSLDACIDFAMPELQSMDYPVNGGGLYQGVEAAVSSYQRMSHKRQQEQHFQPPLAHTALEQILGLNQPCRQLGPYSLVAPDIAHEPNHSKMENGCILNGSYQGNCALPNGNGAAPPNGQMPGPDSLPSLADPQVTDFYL

[2] = target: T2, gmAhr2a (Gadus morhua, UniProt A0A6H1Z3G8); test: XRE luciferase reporter gene assay in COS-7 cells, gmAhr2a with gmArnt1; type: cell-based, Atlantic cod (Gadus morhua); conditions: for Activation of transcription of XRE-controlled luciferase reporter gene: increasing concentrations
T2 sequence (A0A6H1Z3G8 1-1127): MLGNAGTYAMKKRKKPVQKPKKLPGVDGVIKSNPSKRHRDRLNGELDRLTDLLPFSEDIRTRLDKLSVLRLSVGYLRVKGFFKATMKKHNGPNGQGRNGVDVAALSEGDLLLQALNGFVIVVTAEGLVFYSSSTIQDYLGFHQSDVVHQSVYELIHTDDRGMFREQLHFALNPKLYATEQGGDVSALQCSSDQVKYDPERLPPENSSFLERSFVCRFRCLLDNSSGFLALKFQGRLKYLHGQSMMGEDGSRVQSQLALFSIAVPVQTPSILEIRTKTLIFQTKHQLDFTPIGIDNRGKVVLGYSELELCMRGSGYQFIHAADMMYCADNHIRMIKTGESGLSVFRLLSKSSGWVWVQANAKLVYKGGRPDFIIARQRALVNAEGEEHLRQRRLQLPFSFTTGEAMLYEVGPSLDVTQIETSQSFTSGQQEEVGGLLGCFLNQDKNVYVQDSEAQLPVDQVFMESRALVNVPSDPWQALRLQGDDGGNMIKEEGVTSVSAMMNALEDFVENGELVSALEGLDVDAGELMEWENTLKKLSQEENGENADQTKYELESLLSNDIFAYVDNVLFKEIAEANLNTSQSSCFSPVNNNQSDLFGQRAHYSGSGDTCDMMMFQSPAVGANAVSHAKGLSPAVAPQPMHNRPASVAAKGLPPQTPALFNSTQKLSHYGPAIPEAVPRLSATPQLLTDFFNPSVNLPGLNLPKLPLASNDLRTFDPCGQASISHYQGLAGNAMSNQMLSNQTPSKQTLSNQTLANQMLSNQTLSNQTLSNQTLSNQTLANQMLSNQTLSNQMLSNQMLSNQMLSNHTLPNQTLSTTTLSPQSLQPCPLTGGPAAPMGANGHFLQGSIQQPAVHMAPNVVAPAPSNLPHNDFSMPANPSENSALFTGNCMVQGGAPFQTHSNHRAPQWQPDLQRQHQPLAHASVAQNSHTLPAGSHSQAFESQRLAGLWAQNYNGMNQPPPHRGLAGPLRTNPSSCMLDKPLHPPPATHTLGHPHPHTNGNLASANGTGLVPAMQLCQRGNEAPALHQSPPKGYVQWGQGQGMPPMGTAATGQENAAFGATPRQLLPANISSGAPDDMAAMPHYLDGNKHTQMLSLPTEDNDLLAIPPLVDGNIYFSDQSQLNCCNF

[3] = test system: cyp1a; test: Ex vivo precision-cut liver slices, cyp1a mRNA expression by qPCR; type: cell-based, Atlantic cod (Gadus morhua); conditions: cod liver slices ex vivo, 1 nM was the lowest concentration used
[4] = test system: COS-7 cells; test: Cytotoxicity in COS-7 cells; type: cell-based, simian; conditions: for TCDD the effect is at the highest concentration
[5] = test system: gmahr1a and gmahr2a; test: Ex vivo precision-cut liver slices, gmahr1a and gmahr2a mRNA expression; type: cell-based, Atlantic cod (Gadus morhua); conditions: cod liver slices ex vivo, increasing concentrations
[6] = target: T1, gmAhr1a; test: Velocity sedimentation radioligand binding to in vitro expressed gmAhr1a; set-up: species or system Atlantic cod (Gadus morhua); conditions: single concentration, qualitative
[7] = test system: fhAhr2a; test: Velocity sedimentation radioligand binding to in vitro expressed fhAhr2a; set-up: species or system Fundulus heteroclitus; conditions: single concentration, qualitative
[8] = test system: precision-cut liver slices; test: Viability of precision-cut liver slices; type: cell-based, Atlantic cod (Gadus morhua); conditions: 100 nM
Summary of the method: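 Precision-cut liver slices from juvenile Atlantic cod of both sexes (about 1.5–2 years old; tank-held in natural seawater at 9 °C, 12:12 h light/dark). Slices were exposed to Ahr agonist test compounds in 0.01% DMSO, with n=5–7 per compound. Viability was read by MTT reduction and cytotoxicity by LDH release.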

[9] = target: T2, gmAhr2a; test: Velocity sedimentation radioligand binding to in vitro expressed gmAhr2a; set-up: species or system Atlantic cod (Gadus morhua); conditions: [3H]BNF 10 nM, single concentration, qualitative

## O=Cc1c2[nH]c3ccccc3c2cc2[nH]c3ccccc3c12 [FICZ, 6-formylindolo[3,2-b]carbazole]
[1]; COS-7 cells, gmAhr1a
  Activation of transcription of XRE-controlled luciferase reporter gene: activated
[1]; COS-7 cells, gmAhr1a, luciferase reporter
  EC50 (in words): picomolar range
[1]; gmAhr1a
  Shape of concentration-response: bi-phasic concentration-response
[2]; COS-7 cells, gmAhr2a
  Activation of transcription of XRE-controlled luciferase reporter gene: activated
[2]; COS-7 cells, gmAhr2a, luciferase reporter
  EC50 (in words): picomolar range
[3]
  Concentration at which cyp1a expression was induced: 1 nM
[4]
  Cell viability: no significant alterations in cell viabilities

## c1ccc2c(c1)cc1ccc3cccc4ccc2c1c34 [B[a]P]
[1]; COS-7 cells, gmAhr1a
  Activation of transcription of XRE-controlled luciferase reporter gene: activated
[2]; COS-7 cells, gmAhr2a
  Activation of transcription of XRE-controlled luciferase reporter gene: activated
[5]
  Alterations in the expression of gmahr1a and gmahr2a: no significant differences in transcript levels

## Clc1ccc(-c2cc(Cl)c(Cl)c(Cl)c2)cc1Cl [PCB126, 3,3′,4,4′,5-pentachlorobiphenyl]
[1]; COS-7 cells, gmAhr1a
  Activation of transcription of XRE-controlled luciferase reporter gene: activated
[2]; COS-7 cells, gmAhr2a
  Activation of transcription of XRE-controlled luciferase reporter gene: activated

## Clc1cc2c(cc1Cl)Oc1cc(Cl)c(Cl)cc1O2 [TCDD, 2,3,7,8-Tetrachlorodibenzo-p-dioxin]
[6]; [3H]TCDD 2 nM
  Specific binding of [3H]TCDD: Specific binding of [^3H]TCDD was observed
[7]; [3H]TCDD 2 nM
  Specific binding of [3H]TCDD: Specific binding of [^3H]TCDD was observed
[1]
  EC50: ~1 nM
[1]; COS-7 cells, gmAhr1a
  Activation of transcription of XRE-controlled luciferase reporter gene: activated
[1]; gmAhr1a compared with gmAhr2a
  Emax: very similar
[2]
  EC50: ~10 nM
[2]; COS-7 cells, gmAhr2a
  Activation of transcription of XRE-controlled luciferase reporter gene: activated
[3]
  Concentration at which cyp1a expression was induced: 1 nM
[5]
  Alterations in the expression of gmahr1a and gmahr2a: no significant differences in transcript levels
[4]
  Cell viability: slight reduction in cell viability
[8]
  Viability of liver slices: reduced viability

## O=c1cc(-c2ccccc2)oc2ccc3ccccc3c12 [BNF, β-naphthoflavone]
[6]; [3H]BNF 10 nM
  Specific binding of [3H]BNF: highest amount of specific binding
[9]
  Specific binding of [3H]BNF: only weak or no specific binding
[7]; [3H]BNF 10 nM
  Specific binding of [3H]BNF: only weak or no specific binding
[1]; COS-7 cells, gmAhr1a
  Activation of transcription of XRE-controlled luciferase reporter gene: activated
[1]; gmAhr1a
  Shape of concentration-response: tendencies to a biphasic concentration-response
[2]; COS-7 cells, gmAhr2a
  Activation of transcription of XRE-controlled luciferase reporter gene: activated
[4]
  Cell viability: no significant alterations in cell viabilities
